Where a chain is given by its changes, count along the chain named. The source made the active and inactive calls. The calls are words filed in the database; no cut-off is given here.
Assays:
[1] = system: T1, NAD-dependent protein deacetylase sirtuin-1 (Homo sapiens), Q96EB6 [Q345A]; assay: Activation of SIRT1 Q345A mutant (unknown origin) at 10 uM relative to control
T1 sequence (whole entry): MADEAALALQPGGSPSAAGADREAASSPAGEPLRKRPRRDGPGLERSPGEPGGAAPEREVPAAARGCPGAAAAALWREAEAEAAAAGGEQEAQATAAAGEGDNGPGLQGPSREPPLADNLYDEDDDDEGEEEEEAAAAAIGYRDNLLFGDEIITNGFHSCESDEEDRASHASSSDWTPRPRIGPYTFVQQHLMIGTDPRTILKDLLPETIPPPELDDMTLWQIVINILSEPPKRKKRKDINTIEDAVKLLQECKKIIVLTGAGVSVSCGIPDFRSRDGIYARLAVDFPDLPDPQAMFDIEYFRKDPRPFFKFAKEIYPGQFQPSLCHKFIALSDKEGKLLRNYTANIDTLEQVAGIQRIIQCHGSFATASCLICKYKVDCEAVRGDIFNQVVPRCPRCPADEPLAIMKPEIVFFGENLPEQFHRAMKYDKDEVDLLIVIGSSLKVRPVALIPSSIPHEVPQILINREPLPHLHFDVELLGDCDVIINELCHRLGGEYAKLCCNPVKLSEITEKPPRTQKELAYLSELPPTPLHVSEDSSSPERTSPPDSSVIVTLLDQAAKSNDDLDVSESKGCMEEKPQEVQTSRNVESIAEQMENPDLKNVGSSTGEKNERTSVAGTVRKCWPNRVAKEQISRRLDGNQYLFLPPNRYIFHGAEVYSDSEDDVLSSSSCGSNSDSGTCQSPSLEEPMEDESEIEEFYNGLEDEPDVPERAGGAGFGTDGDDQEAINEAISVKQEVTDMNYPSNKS

[2] = target: NAD-dependent protein deacetylase sirtuin-1 (Homo sapiens, UniProt Q96EB6, V445A); assay: Activation of SIRT1 V445A mutant (unknown origin)
Chain of NAD-dependent protein deacetylase sirtuin-1 (Homo sapiens, UniProt Q96EB6, V445A) (Q96EB6 2-747 V445A limits assumed): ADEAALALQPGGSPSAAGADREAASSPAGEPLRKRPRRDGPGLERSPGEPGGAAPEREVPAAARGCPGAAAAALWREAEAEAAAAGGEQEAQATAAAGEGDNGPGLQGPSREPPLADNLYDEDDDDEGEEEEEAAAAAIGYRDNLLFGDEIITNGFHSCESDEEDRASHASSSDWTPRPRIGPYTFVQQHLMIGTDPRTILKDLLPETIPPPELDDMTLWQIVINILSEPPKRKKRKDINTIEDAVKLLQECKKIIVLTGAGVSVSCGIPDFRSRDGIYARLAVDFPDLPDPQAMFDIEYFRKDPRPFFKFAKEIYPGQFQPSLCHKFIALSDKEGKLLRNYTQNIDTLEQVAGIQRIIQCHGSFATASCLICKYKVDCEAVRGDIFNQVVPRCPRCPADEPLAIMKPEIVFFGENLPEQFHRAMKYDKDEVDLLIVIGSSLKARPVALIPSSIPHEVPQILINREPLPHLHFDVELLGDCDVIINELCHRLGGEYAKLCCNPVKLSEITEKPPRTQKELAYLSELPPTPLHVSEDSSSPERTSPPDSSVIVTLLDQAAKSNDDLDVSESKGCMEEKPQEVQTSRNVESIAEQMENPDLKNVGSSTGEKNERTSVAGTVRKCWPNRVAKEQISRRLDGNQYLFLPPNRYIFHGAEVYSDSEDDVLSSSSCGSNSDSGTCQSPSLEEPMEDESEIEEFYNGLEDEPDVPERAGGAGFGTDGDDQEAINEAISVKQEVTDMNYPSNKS
In short: (§1)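 His-tagged SIRT1 Q345A or V445A mutants were made by site-directed mutagenesis and expressed in E. coli, Ni-NTA purified. They were assayed under the same screening conditions as wild type: 750 μM NAD⁺, 31.25 μM ac-RHKK_ac-AMC, pH 8.0 Tris buffer, trypsin release of AMC, ex 340 / em 490 nm. Compounds came from 3-fold DMSO dilutions. EC1.5 (50% activity increase) was taken from a dose–response fit.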

[3] = Stability of the compound in cultured medium at 100 uM after 30 mins; format: physicochemical; conditions: 0.5 h
In short: (§2)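 MCF-7 cells were exposed to 100 μM compound for 0–360 min. Medium and acetonitrile-treated washed cells were collected separately at each time point. Compound spiked into fresh cell-free medium and handled the same way served as control. Samples were centrifuged and quantified by reversed-phase HPLC.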

[4] = Stability of the compound in fresh cell medium at 100 uM after 120 mins; format: physicochemical; conditions: 2 h; in short: as §2
[5] = target: T2, NAD-dependent protein deacetylase sirtuin-1 (Homo sapiens) (UniProt Q96EB6); assay: Activation of SIRT1 in human MCF7 cells assessed as reduction in doxorubicin-induced acetyl-p53 level at 60 uM after 6 hrs by Western blotting analysis; format: cell-based
T2 sequence (whole entry): T1 sequence (whole entry) with A345Q
In short: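 MCF-7 cells were seeded at 1 × 10⁵ per well in DMEM with 10% FCS and grown 24 h at 37 °C, 5% CO₂. Graded compound concentrations were added together with 0.1 μM TSA and 5 μM doxorubicin for 6 h. Lysate (50 μg protein) was run on a 9% gel and blotted with an anti-acetyl-p53 (Lys382) polyclonal antibody at 4 °C overnight, then HRP anti-rabbit IgG with chemiluminescence.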

[6] = target: T3, NAD-dependent protein deacetylase sirtuin-1 (Homo sapiens, UniProt Q96EB6); assay: Activation of N-terminal His6-tagged SIRT1 (156 to 664 amino acid residues) (unknown origin) expressed in Escherichia coli BL21(DE3) using ac-RHKKac-AMC as substrate after 45 mins by fluorometric analysis
T3 sequence (Q96EB6 whole entry): T1 sequence (whole entry) with A345Q

[7] = system: NAD-dependent protein deacetylase sirtuin-1 (Homo sapiens), Q96EB6 [UNDEFINED MUTATION]; assay: Ratio of EC50 for SIRT1 V445A mutant (unknown origin) to EC50 for wild type SIRT1 (unknown origin)
Chain of NAD-dependent protein deacetylase sirtuin-1 (Homo sapiens), Q96EB6 [UNDEFINED MUTATION] (Q96EB6 whole entry, looked up, stated change not applied, the tested form may be a part): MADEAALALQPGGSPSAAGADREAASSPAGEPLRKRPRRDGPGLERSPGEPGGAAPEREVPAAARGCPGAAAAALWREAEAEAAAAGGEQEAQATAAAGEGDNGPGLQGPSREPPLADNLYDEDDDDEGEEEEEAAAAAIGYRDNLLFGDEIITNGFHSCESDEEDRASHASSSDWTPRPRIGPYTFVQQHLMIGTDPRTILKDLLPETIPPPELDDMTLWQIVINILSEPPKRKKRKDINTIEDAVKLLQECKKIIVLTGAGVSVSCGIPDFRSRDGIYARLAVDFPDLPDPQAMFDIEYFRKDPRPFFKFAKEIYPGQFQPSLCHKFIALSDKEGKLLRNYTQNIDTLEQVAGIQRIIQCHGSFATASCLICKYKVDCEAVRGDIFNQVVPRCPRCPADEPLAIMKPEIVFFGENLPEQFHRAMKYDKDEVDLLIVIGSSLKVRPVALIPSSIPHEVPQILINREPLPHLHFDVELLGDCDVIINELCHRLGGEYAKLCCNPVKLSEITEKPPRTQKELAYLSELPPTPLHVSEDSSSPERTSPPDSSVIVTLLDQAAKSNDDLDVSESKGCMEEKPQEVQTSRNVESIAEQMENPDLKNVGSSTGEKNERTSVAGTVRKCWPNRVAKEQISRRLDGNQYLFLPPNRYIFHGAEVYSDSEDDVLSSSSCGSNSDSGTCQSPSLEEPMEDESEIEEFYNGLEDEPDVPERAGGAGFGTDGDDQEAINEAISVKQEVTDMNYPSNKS

[8] = target: T2, NAD-dependent protein deacetylase sirtuin-1 (Homo sapiens); assay: Activation of N-terminal His6-tagged SIRT1 (156 to 664 amino acid residues) (unknown origin) expressed in Escherichia coli BL21(DE3) using ac-RHKKac-AMC as substrate at 50 uM after 45 mins by fluorimetric analysis relative to control
In short: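 Fluorogenic deacetylation screen: 1 μM SIRT1 with 750 μM NAD⁺ and 31.25 μM ac-RHKK_ac-AMC in Tris buffer (25 mM Tris, 137 mM NaCl, 2.7 mM KCl, 1 mM MgCl₂, pH 8.0). Compounds at 50 μM from DMSO stocks; DMSO alone as blank. Trypsin then releases AMC from deacetylated peptide; fluorescence read at 340/490 nm.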

[9] = Stability of the compound in cultured medium assessed as compound remaining at 100 uM after 30 mins; format: physicochemical; conditions: 6 h, in the assay text read “after 6 hrs” for “after 30 mins”; in short: as §2
[10] = system: NAD-dependent protein deacetylase sirtuin-1 (Homo sapiens), Q96EB6 [UNDEFINED MUTATION]; assay: Ratio of EC50 for SIRT1 Q345A mutant (unknown origin) to EC50 for wild type SIRT1 (unknown origin)
MCF7 = assay: Drug uptake in human MCF7 cells at 100 uM measured at 30 mins; format: ADME, cell-based; conditions: mcf7, 0.5 h; in short: as §2
[11] = target: NAD-dependent protein deacetylase sirtuin-1 (Homo sapiens, UniProt Q96EB6, Q345A); assay: Activation of SIRT1 Q345A mutant (unknown origin); in short: as §1
[12] = system: T4, NAD-dependent protein deacetylase sirtuin-1 (Homo sapiens), Q96EB6 [V445A]; assay: Activation of SIRT1 V445A mutant (unknown origin) at 10 uM relative to control
T4 sequence (whole entry): T1 sequence (whole entry) with A345Q, V445A

max activation [1]: 237%
EC50 [2]: 4.8 µM
Stability [3]: Stable
Stability [4]: Stable
Activity [5]: inactive
EC50 [6]: 2.7 µM
Ratio EC50 [7]: 2
max activation [8]: 647%
Stability [9]: 20 µM
Ratio EC50 [10]: 4
Drug uptake (MCF7): Active
EC50 [11]: 12.2 µM
max activation [12]: 353%
Compound: O=C(N/N=C/c1cc(Br)c(O)c(Br)c1O)c1ccc2cc(Br)ccc2c1

Reference: ChEMBL document CHEMBL2331243, “Discovery and mechanism study of SIRT1 activators that promote the deacetylation of fluorophore-labeled substrate” (J Med Chem, 2013)
